Bioassay records as filed in PubChem BioAssay.
procasp3 activ: activators of human procaspase-3 D3A mutant, primary screen, biochemical, absorbance, PC-3 D3A mutant, single concentration; Caspase-3 (Homo sapiens), P42574; recombinant procaspase-3 D3A, Ac-DEVD-pNA absorbance 405 nm; activation, % at 8.5 µM; 330,000 tested, 0.11% active; AID 463141, 2010;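 active = activation above the mean of all tested compounds plus 3 SD, cut at about 21% in these data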;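 also: 0% = DMSO alone and 100% = DMSO wells spiked with extra 5 µM PC-3 D3A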
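System: Procaspase-3 D3A mutant. Medium: Zinc-free 300 mM NaCl, 50 mM HEPES, 0.01% Triton X-100. Schedule: 1 h preincubation plus 2 h reaction at 25 °C. Measured by: 405 nm absorbance of p-nitroaniline, reads at 0 and 120 min. Read-out: percent activation relative to control range.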
Rce1 inhib: yeast Rce1p protease inhibitors, primary screen, biochemical, fluorescence, cell-free homogeneous; AID 2563, 2010; 290,000 tested, 0.27% active; yeast membranes, quenched prenylated peptide cleavage fluorescence; calls only; CAAX prenyl protease 2 (Saccharomyces cerevisiae (strain ATCC 204508 / S288c)), Q03530;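 active = fall in fluorescence gain of 50% or more versus controls, with final raw signal at or below 3038400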;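 also: plate controls were neutral control wells for no effect and wells lacking membranes for full effect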
Target sequence (Q03530 whole entry, looked up): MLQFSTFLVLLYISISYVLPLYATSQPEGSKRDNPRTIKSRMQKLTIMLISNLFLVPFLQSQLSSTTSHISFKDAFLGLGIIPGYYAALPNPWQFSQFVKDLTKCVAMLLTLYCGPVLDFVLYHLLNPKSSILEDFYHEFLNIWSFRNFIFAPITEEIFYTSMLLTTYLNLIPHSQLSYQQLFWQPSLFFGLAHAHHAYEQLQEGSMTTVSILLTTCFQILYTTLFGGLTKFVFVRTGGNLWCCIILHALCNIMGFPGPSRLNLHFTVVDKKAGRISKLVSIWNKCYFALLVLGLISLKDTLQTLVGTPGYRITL
Lipid droplet: inhibitors of hepatocyte lipid droplet formation, primary screen, imaging, high-throughput imaging, BODIPY stain | AML12 mouse hepatocytes, oleate lipid droplets | inhibition, % at 6.5 µM | 240,000 tested, 0.4% active;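 active = lipid droplet intensity inhibited by at least 50%, with more than 500 cells counted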
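Test system: AML12 hepatocytes (mouse); reagent: oleate loading, 100 µM; dosing: one dose, 6.5 µM compound; incubation: overnight exposure; signal: fluorescence imaging, 20x objective, two fields per well; read-out basis: % inhibition of corrected integrated BODIPY droplet signal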
proCasp7 act: procaspase-7 activators, primary screen, counter-screen for procaspase-3 activator project, biochemical, absorbance, HTS, human | Caspase-7 (Homo sapiens), P55210 | AID 463210, 2010 | activation, % at 8.5 µM | recombinant procaspase-7, Ac-DEVD-pNA absorbance 405 nm; D23A/D198A/D206A triple mutant, cannot self-cleave; scale: DMSO 0, 5 µM enzyme 100 | 330,000 tested, 0.093% active;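 active = percent activation above the screen-wide mean plus 3 SD, cut at about 25% in these data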
Target sequence (P55210 whole entry D23A/D198A/D206A): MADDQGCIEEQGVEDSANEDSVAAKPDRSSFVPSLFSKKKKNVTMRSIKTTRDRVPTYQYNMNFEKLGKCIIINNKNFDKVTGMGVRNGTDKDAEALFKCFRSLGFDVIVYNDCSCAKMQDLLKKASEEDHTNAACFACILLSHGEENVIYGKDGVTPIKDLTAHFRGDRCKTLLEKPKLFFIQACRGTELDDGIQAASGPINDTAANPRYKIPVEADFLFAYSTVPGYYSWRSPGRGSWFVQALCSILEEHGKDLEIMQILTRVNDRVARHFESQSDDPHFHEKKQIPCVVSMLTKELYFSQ
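Detection: p-Nitroaniline absorbance at 405 nm, read at 0 and 120 min; system: Uncleavable procaspase-7 mutant enzyme; evaluation: % activation from two-timepoint absorbance difference, scaled to controls; times: 1 h enzyme–compound preincubation and 2 h substrate reaction, both 25 °C; buffer or medium: Zinc-free HEPES pH 7.4 with 300 mM NaCl, 0.01% Triton X-100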
p-CIP stab down: p/CIP-EGFP fusion destabilizers, primary screen, fluorescence, F442A cells; Q05BA5; 16 h; decrease of EGFP signal, % at 10 µM; 290,000 tested, 0.01% active;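 active = EGFP signal decrease of at least 30% at 10 µM or well 3 SD below plate mean, unless failing retest; inactive = the rest, including hits failing retest or dose response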
FXN GAA850 act: FXN promoter activators, primary screen, cell-based, luciferase luminescence, HEK293 lucGAA850; HEK293 lucGAA850 FXN promoter luciferase reporter, 24 h; percent of 10 µM SAHA response; activation, % at 6 µM; 360,000 tested, 0.56% active; AID 540364, 2011;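 active = activation above the average of all compounds screened plus 3 SD, cutoff fixed separately per campaign, cut at about 7.5% in these data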;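 also: 0% = DMSO wells and 100% = 10 µM SAHA wells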
Hep lipid conf: hepatocyte lipid droplet accumulation inhibitors, confirmation, imaging, AML12 mouse hepatocytes, single concentration, high-content | inhibition, % at 5.2 µM | shares compounds with Lipid droplet | BODIPY lipid droplet imaging; droplets induced with 100 µM oleic acid | 870 tested, 65% active;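 active = inhibition of lipid droplet metric at least 50%, with more than 300 cells in each of four replicates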;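 also: plate controls were DMSO with oleic acid for no effect and 5 µM Triacsin-C for full effect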
AML12 cytotox: AML12 hepatocyte cytotoxicity, counter-screen for hepatic lipid droplet formation project, imaging, DAPI nuclear morphology imaging. shares compounds with Lipid droplet. z-score at 5 µM. AML12 mouse hepatocytes; stronger effect = higher value; cells fed 100 µM oleate overnight. AID 463200, 2010. 870 tested, 3% active; in the data active = z-score above about 6.3;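 also: compound exposure lasted overnight at 37 °C before fixation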
AML12 tox ATP: AML12 hepatocyte cytotoxicity, confirmation, cytotoxicity control for hepatic lipid droplet formation project, cell-based, single concentration | shares compounds with Lipid droplet | AML12 mouse hepatocyte viability, ATP luminescence; cells loaded with 100 µM oleic acid | cytotoxicity, % at 50 µM | 530 tested, under 10 active | AID 463219, 2010;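 active = cytotoxicity above 50% in each of four replicates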;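 also: compound exposure lasted overnight at 37 °C before the ATP read; 0% = DMSO-treated cells and 100% = wells with no cells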
* marks the source's active call; other numbers are inactive results; i = inactive; u = inconclusive; x = not tested or not shown. Sampled rows, rich in hits. Any-hit rate of the full collection: about 1.2%.

SMILES | procasp3 activ | Rce1 inhib | Lipid droplet | proCasp7 act | p-CIP stab down | FXN GAA850 act | Hep lipid conf | AML12 cytotox | AML12 tox ATP
CCC(C)(C)NC(=O)C(c1ccc(OC)cc1)N(CC1CCCO1)C(=O)CCC(=O)Nc1cc(C)on1 (centres undefined) | -2 | x | 79* | 10 | -5 | 1 | 91* | -0.48 | 11
COc1cc2c(cc1OC)C(=O)C(Br)CC2 (centres undefined) | x | x | x | x | x | 7 | x | x | x
COc1ccc(N(C(=O)CCl)C(C(=O)NCCc2ccccc2)c2cccs2)cc1Cl (centres undefined) | -4 | i | 127* | -1 | 8 | -10 | u | 34* | x
CCC(=O)Nc1c2c(nn1-c1ccc(C)cc1)CS(=O)(=O)C2 | -2 | i | 57* | -3 | -5 | 0 | 35 | 0.25 | x
CCN1CCN(c2c(/C=C3\SC(=S)N(Cc4ccco4)C3=O)c(C)c(C#N)c(=O)n2C)CC1 | 0 | x | 65* | -15 | -55 | -2 | 9 | -0.44 | x
CCN(C[C@H]1N[C@@](CC)(C(=O)OC)[C@H]2C(=O)N(C)C(=O)[C@@H]12)C(=O)COC | 0 | x | x | 22 | x | 1 | x | x | x
CC1(C(=O)NS(=O)(=O)c2ccc(Cl)cc2)CCN1C(=O)c1ccco1 (centres undefined) | x | x | x | x | x | 0 | x | x | x
COc1ccccc1NC1=C(N2CCCCC2)C(=O)c2ccccc2C1=O | -15 | i | 69* | -26 | 2 | -5 | 40 | -0.26 | x
Cc1cccc(C(C(=O)NC2CCCC2)N(C(=O)c2csnn2)C2CCCC2)c1 (centres undefined) | 9 | x | 77* | 9 | -1 | 0 | 74* | -0.49 | 12
CCCNC1=CC(=O)CC(C)(C)C1 | 3 | i | 57* | 6 | -12 | 3 | 27 | -0.44 | x
COc1cccc(C(C)(O)c2nc(/C=C/c3ccccc3)cs2)c1 (centres undefined) | x | x | x | x | x | 0 | x | x | x
CCC(=O)Nc1cccc(-c2cn3ccccc3n2)c1 | 3 | i | 2 | -5 | -8 | 4 | x | x | x
COc1cccc(N=Nc2ccc3ccccc3c2O)c1 | 6 | i | 75* | -3 | 8 | 5 | 70 | -0.23 | 61*
N#C/C(=C\c1ccccc1[N+](=O)[O-])C(=O)NC1CCCCC1 | 9 | i | -4 | 3 | -23 | 2 | x | x | x
O=C(c1cc(F)ccc1F)C1CCCN(C(=O)c2ccc3nccnc3c2)C1 (centres undefined) | 4 | i | 6 | 4 | 4 | 1 | x | x | x
O=C(NCCO)c1nc(C(=O)c2ccccc2)c2ccccc2n1 | -3 | x | x | -4 | x | 0 | x | x | x
COc1ccc(CC(=O)OCC(=O)N2N=C(c3ccccc3)CC2c2ccc(OC)cc2)cc1 (centres undefined) | 7 | i | 82* | 4 | -8 | 1 | 107* | -0.45 | x
COc1ccc([C@@H]2[C@@H]3C(=O)N(C(C)(C)C)C(=O)[C@@H]3[C@]3(Cc4ccccc4)C(=O)N(c4ccc(Br)cc4)C(=O)N23)cc1 | 4 | i | -5 | 0 | 10 | -5 | x | x | x
COc1ccc(CCNC(=O)Cc2cccc(C(F)(F)F)c2)cc1OC | -1 | i | 64* | 4 | -6 | 2 | 84* | -1.3 | 12
O=C(CNc1cccc2ccccc12)N/N=C/c1ccc[nH]1 | 6 | i | 0 | -8 | -8 | -1 | x | x | x
Cc1ccc(N=Nc2ccc3ccccc3c2O)cc1 | -2 | i | 82* | 5 | -5 | -6 | 53 | 0.11 | x
C=CCc1c(C)nc(-c2ccccc2)nc1N/N=C/c1ccccc1 | 11 | i | -13 | -2 | -4 | 0 | x | x | x
O=[N+]([O-])c1cc(Cl)ccc1N1CCN(c2cccc(C(F)(F)F)c2)CC1 | 7 | i | 64* | -4 | -9 | 0 | 94* | 0.54 | 0
Cc1ccc(-c2c(C(=O)NC(C)C)oc(=O)c3ccccc23)cc1 | 4 | i | 53* | -1 | -20 | 0 | 7 | -0.0095 | x
COc1ccc(C(=O)c2c3ccccc3[n+]([O-])n2CCCN)cc1 | -3 | i | x | -1 | x | -1 | x | x | x
SMILES | procasp3 activ | Rce1 inhib | Lipid droplet | proCasp7 act | p-CIP stab down | FXN GAA850 act | Hep lipid conf | AML12 cytotox | AML12 tox ATP
CCOC(=O)[C@H]1[C@H]2COc3cc(OC)ccc3[C@@H]2N2C(=O)CN(CCc3c[nH]c4ccccc34)C(=O)[C@@]12C | 9 | x | x | 3 | x | 1 | x | x | x
CC(Sc1nnc(Nc2ccccc2)s1)C(=O)Nc1nc(-c2ccccc2)cs1 (centres undefined) | 12 | i | 54* | 6 | -4 | -2 | 96* | -0.7 | 12
CC(C)(C)c1ccc(-c2csc(NNC3=NCCCCC3)n2)cc1 | -1 | i | 60* | -4 | -8 | -1 | 100* | -0.65 | 12
C=CCNC(=S)Nc1cc(S(=O)(=O)N2CCOCC2)ccc1-n1cncn1 | -6 | i | 119* | 6 | -5 | 2 | -7 | -0.26 | x
Cc1ccc(CCNC(=O)Cc2ccc(NC3=NC4CS(=O)(=O)CC4S3)cc2)cc1 (centres undefined) | -3 | i | 13 | 11 | -1 | 1 | x | x | x
CCOc1cc2c(cc1OCC)C(c1ccccc1OC)OC(=O)C2 (centres undefined) | 8 | i | 51* | 5 | -1 | 1 | 79* | -0.96 | 3
Cc1cc2c(cc1S(=O)(=O)Nc1c(C)cccc1C)n(C)c(=O)c(=O)n2C | 0 | i | 71* | -5 | -6 | -1 | 92* | -0.12 | 8
CCc1cccc(CC)c1NC(=O)C(NS(=O)(=O)c1cccs1)c1ccccc1 (centres undefined) | -9 | i | 19 | 6 | 8 | -1 | x | x | x
O=C(Nc1ccc(Cl)cc1)c1ccc(OCC2CCCO2)cc1 (centres undefined) | 6 | i | 4 | 2 | 6 | 3 | x | x | x
CCCCOC(=O)Nc1nc2ccc(OC)cc2s1 | 4 | i | 0 | 13 | -2 | 5 | x | x | x
